In ChEMBL document CHEMBL4354800, “Amphiphilic nebramine-based hybrids Rescue legacy antibiotics from intrinsic resistance in multidrug-resistant Gram-negative bacilli” (Eur J Med Chem, 2019):

Assays:
Type in all cases: functional
[1] = test system: Pseudomonas aeruginosa; test: Potentiation of minocycline-induced antimicrobial activity against MDR/XDR Pseudomonas aeruginosa isolate PA262-101856 harboring GyrA Thr83Ile mutant assessed as minocycline MIC80 incubated for 18 hrs by broth microdilution method (reference value: 32 microg/ml); details: isolate PA262-101856, 18 h
[2] = test system: Pseudomonas aeruginosa; test: Potentiation of ciprofloxacin-induced antibacterial activity against MDR/XDR Pseudomonas aeruginosa isolate 91433 devoid of GyrA T83I mutant assessed as fold reduction in ciprofloxacin MIC at 7.5 uM incubated for 18 hrs by broth microdilution method
[3] = test system: Pseudomonas aeruginosa; test: Potentiation of rifampicin-induced antimicrobial activity against MDR/XDR Pseudomonas aeruginosa isolate PA264-104354 harboring GyrA Thr83Ile mutant assessed as rifampicin MIC50 incubated for 18 hrs by broth microdilution method (reference value: 8 microg/ml); details: isolate PA264-104354, 18 h
[4] = test system: Pseudomonas aeruginosa; test: Potentiation of minocycline-induced antimicrobial activity against MDR/XDR Pseudomonas aeruginosa isolate 101243 devoid of GyrA Thr83Ile mutant assessed as minocycline MIC50 incubated for 18 hrs by broth microdilution method (reference value: 16 microg/ml); details: isolate 101243, 18 h
[5] = test system: Pseudomonas aeruginosa; test: Potentiation of rifampicin-induced antibacterial activity against wild type Pseudomonas aeruginosa PAO1 assessed as fold reduction in rifampicin MIC at 7.5 uM incubated for 18 hrs by broth microdilution method
Outline: (§1)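 CLSI broth microdilution. Overnight cultures were set to 0.5 McFarland in saline, diluted 1:50 in Mueller-Hinton broth to a final 5 × 10^5 CFU/mL, and incubated 18 h at 37 °C against 2-fold antibiotic dilutions. A fixed adjuvant level was present throughout. MIC = lowest concentration with no visible turbidity, confirmed at 590 nm. Potentiation = fold drop in antibiotic MIC versus antibiotic alone.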

[6] = test system: Pseudomonas aeruginosa; test: Potentiation of minocycline-induced antimicrobial activity against MDR/XDR Pseudomonas aeruginosa isolate PA262-101856 harboring GyrA Thr83Ile mutant assessed as minocycline MIC50 incubated for 18 hrs by broth microdilution method (reference value: 16 microg/ml); details: isolate PA262-101856, 18 h
[7] = test system: Acinetobacter baumannii; test: Potentiation of rifampicin-induced antibacterial activity against multidrug-resistant Acinetobacter baumannii AB031 assessed as fold reduction in rifampicin MIC at 7.5 uM incubated for 18 hrs by broth dilution method; outline: as §1
[8] = test system: Pseudomonas aeruginosa; test: Potentiation of rifampicin-induced antimicrobial activity against MDR/XDR Pseudomonas aeruginosa isolate 100036 harboring GyrA Thr83Ile mutant assessed as rifampicin MIC80 incubated for 18 hrs by broth microdilution method (reference value: 16 microg/ml); details: isolate 100036, 18 h
[9] = test system: Pseudomonas aeruginosa; test: Potentiation of rifampicin-induced antimicrobial activity against MDR/XDR Pseudomonas aeruginosa isolate PA259-96918 harboring GyrA Thr83Ile mutant assessed as rifampicin MIC50 incubated for 18 hrs by broth microdilution method (reference value: 8 microg/ml); details: isolate PA259-96918, 18 h
[10] = test system: Klebsiella pneumoniae; test: Potentiation of rifampicin-induced antibacterial activity against Klebsiella pneumoniae 113254 assessed as fold reduction in rifampicin MIC at 4.1 uM incubated for 18 hrs by broth dilution method
Outline: (§2)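 Antibiotic MIC determined by CLSI broth microdilution (MHB, 5 × 10^5 CFU/mL, 18 h, 37 °C), once alone and once with a fixed concentration of the adjuvant. Potentiation is the ratio of the antibiotic MIC alone to its MIC in the presence of the adjuvant.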

[11] = test system: Escherichia coli; test: Potentiation of minocycline-induced antibacterial activity against Escherichia coli 94474 assessed as fold reduction in minocycline MIC at 4.1 uM incubated for 18 hrs by broth dilution method; outline: as §2
[12] = test system: Klebsiella pneumoniae; test: Synergistic antibacterial activity against Klebsiella pneumoniae 113250 assessed as fractional inhibitory concentration index in presence of minocycline incubated for 18 hrs by broth dilution method
Outline: (§3)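 Checkerboard titration of the adjuvant against the antibiotic, run under the CLSI microdilution conditions (MHB, 5 × 10^5 CFU/mL, 18 h, 37 °C). Each agent's FIC is its MIC in combination divided by its MIC alone; FICI is the sum of the two FICs. FICI ≤0.5 was read as synergy, >0.5–4.0 as no interaction, and >4.0 as antagonism.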

[13] = test system: Escherichia coli; test: Potentiation of rifampicin-induced antibacterial activity against Escherichia coli 107115 assessed as fold reduction in rifampicin MIC at 4.1 uM incubated for 18 hrs by broth dilution method; outline: as §2
[14] = test system: Escherichia coli; test: Synergistic antibacterial activity against Escherichia coli 94474 assessed as fractional inhibitory concentration index in presence of minocycline incubated for 18 hrs by broth dilution method; outline: as §3
[15] = test system: Escherichia coli; test: Potentiation of rifampicin-induced antibacterial activity against Escherichia coli 94474 assessed as fold reduction in rifampicin MIC at 4.1 uM incubated for 18 hrs by broth dilution method; outline: as §1
[16] = test system: Klebsiella pneumoniae; test: Synergistic antibacterial activity against Klebsiella pneumoniae 113254 assessed as fractional inhibitory concentration index in presence of minocycline incubated for 18 hrs by broth dilution method; outline: as §3
[17] = test system: Enterobacter cloacae; test: Potentiation of rifampicin-induced antibacterial activity against Enterobacter cloacae 117029 assessed as fold reduction in rifampicin MIC at 4.1 uM incubated for 18 hrs by broth dilution method; outline: as §2
[18] = test system: Pseudomonas aeruginosa; test: Potentiation of moxifloxacin-induced antibacterial activity against MDR/XDR Pseudomonas aeruginosa isolate 91433 devoid of GyrA T83I mutant assessed as fold reduction in moxifloxacin MIC at 9 uM incubated for 18 hrs by broth microdilution method; outline: as §1
[19] = test system: Pseudomonas aeruginosa; test: Potentiation of minocycline-induced antibacterial activity against wild type Pseudomonas aeruginosa PAO1 assessed as fold reduction in minocycline MIC at 9 uM incubated for 18 hrs by broth microdilution method; outline: as §1
[20] = test system: Pseudomonas aeruginosa; test: Potentiation of ciprofloxacin-induced antibacterial activity against MDR/XDR Pseudomonas aeruginosa isolate PA260-97103 harboring GyrA T83I mutant assessed as fold reduction in ciprofloxacin MIC at 9 uM incubated for 18 hrs by broth microdilution method
[21] = test system: Pseudomonas aeruginosa; test: Potentiation of rifampicin-induced antibacterial activity against MDR/XDR Pseudomonas aeruginosa isolate PA259-96918 harboring GyrA T83I mutant assessed as fold reduction in rifampicin MIC at 9 uM incubated for 18 hrs by broth microdilution method; outline: as §1
[22] = test system: Pseudomonas aeruginosa; test: Potentiation of moxifloxacin-induced antibacterial activity against MDR/XDR Pseudomonas aeruginosa isolate 101243 devoid of GyrA T83I mutant assessed as fold reduction in moxifloxacin MIC at 9 uM incubated for 18 hrs by broth microdilution method; outline: as §1
[23] = test system: Pseudomonas aeruginosa; test: Potentiation of ciprofloxacin-induced antibacterial activity against MDR/XDR Pseudomonas aeruginosa isolate 91433 devoid of GyrA T83I mutant assessed as fold reduction in ciprofloxacin MIC at 9 uM incubated for 18 hrs by broth microdilution method
[24] = test system: Pseudomonas aeruginosa; test: Potentiation of moxifloxacin-induced antibacterial activity against MDR/XDR Pseudomonas aeruginosa isolate PA260-97103 harboring GyrA T83I mutant assessed as fold reduction in moxifloxacin MIC at 9 uM incubated for 18 hrs by broth microdilution method; outline: as §1
[25] = test system: Pseudomonas aeruginosa; test: Potentiation of minocycline-induced antibacterial activity against MDR/XDR Pseudomonas aeruginosa isolate PA260-97103 harboring GyrA T83I mutant assessed as fold reduction in minocycline MIC at 9 uM incubated for 18 hrs by broth microdilution method

COc1c(N2C[C@@H]3CCCN(CCCCCCCCCCCCO[C@@H]4[C@@H](O)[C@H](N)C[C@H](N)[C@H]4O[C@H]4O[C@H](CN)[C@@H](O)C[C@H]4N)[C@@H]3C2)c(F)cc2c(=O)c(C(=O)O)cn(C3CC3)c12.Cl.Cl.Cl.Cl.Cl
MIC80 [1]: 1 µg/mL
fold change (FC) [2]: 16
MIC50 [3]: 0.06 µg/mL
MIC50 [4]: 0.5 µg/mL
fold change (FC) [5]: >=256
MIC50 [6]: 0.5 µg/mL
fold change (FC) [7]: 64
MIC80 [8]: 0.13 µg/mL
MIC50 [9]: 0.06 µg/mL

Cl.Cl.Cl.Cl.Cl.NC[C@H]1O[C@H](O[C@H]2[C@H](OCCCCCCCCCCCCN3CCN(c4cc5c(cc4F)c(=O)c(C(=O)O)cn5C4CC4)CC3)[C@@H](O)[C@H](N)C[C@@H]2N)[C@H](N)C[C@@H]1O
fold change (FC) [10]: 64
fold change (FC) [11]: 16
fractional inhibitory concentration index (FICI) [12]: 0.504
fold change (FC) [13]: >=256
fractional inhibitory concentration index (FICI) [14]: 0.063 - 0.078
fold change (FC) [15]: 256
fractional inhibitory concentration index (FICI) [16]: 0.504
fold change (FC) [17]: >=256

Cl.Cl.Cl.Cl.Cl.Cl.NC[C@H]1O[C@H](O[C@H]2[C@H](OCCCCCCCCCCN3CCN(Cc4cccc5ccccc45)CC3)[C@@H](O)[C@H](N)C[C@@H]2N)[C@H](N)C[C@@H]1O
fold change (FC) [18]: 8
fold change (FC) [19]: 16
fold change (FC) [20]: 8
fold change (FC) [21]: >=256
fold change (FC) [22]: 8
fold change (FC) [23]: 8
fold change (FC) [24]: 128
fold change (FC) [25]: 64
